Results published in ChEMBL document CHEMBL3585244, “Click Chemistry in Lead Optimization of Boronic Acids as β-Lactamase Inhibitors” (J Med Chem, 2015).
Values after ≈ are worked out from the molar mass of the structure shown.

How the values were obtained:
[1] = (§1) Inhibition of Enterobacter cloacae beta-lactamase P99 expressed in Escherichia coli AS226-51 incubated for 5 mins before nitrocefin substrate addition by spectrophotometry
Method in brief: (§2)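 P99 expressed from pCS980 in E. coli AS226-51, grown in SOB with kanamycin at 37 °C and induced with 0.5 mM IPTG at A600 0.6. Purified by preparative isoelectric focusing, gel filtration and cation exchange. Inhibitor preincubated with enzyme for 5 min in 10 mM PBS pH 7.4 at room temperature. […] Ki = IC50/(1+[S]/Km).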

Enterobacter cloacae = assay: as §1; conditions: TDE = time-dependent effect; method in brief: as §2
[2] = (§3) Inhibition of Pseudomonas aeruginosa beta-lactamase PDC3 expressed in Escherichia coli BL21 (DE3) RP CodonPlus incubated for 5 mins before nitrocefin substrate addition by spectrophotometry
Method in brief: (§4)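 PDC-3 from P. aeruginosa 18SH subcloned in pET 24a, expressed in E. coli BL21(DE3) RP CodonPlus (37 °C, 0.5 mM IPTG at A600 0.6), purified by isoelectric focusing and FPLC.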

Pseudomonas aeruginosa = assay: as §3; conditions: TDE = time-dependent effect; method in brief: as §4
Escherichia coli [3] = assay: Potentiation of cefotaxime-induced antimicrobial effect against wild type Escherichia coli DH10B assessed as cefotaxime MIC at 4 ug/ml by agar dilution method; type: functional
[4] = Inhibition of beta-lactamase P99 (unknown origin) expressed in Escherichia coli DH10B assessed as cefotaxime MIC at 4 ug/ml by agar dilution method
Method in brief: (§5)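 MICs by cation-adjusted Mueller-Hinton agar dilution following CLSI standards. E. coli DH10B carried blaPDC-3 (from P. aeruginosa 18SH) or blaP99 subcloned in pBC SK(-). Cefotaxime was varied from 0 to 64 µg/ml, with boronate held constant at 4 µg/ml.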

[5] = Inhibition of beta-lactamase PDC-3 (unknown origin) expressed in Escherichia coli DH10B assessed as cefotaxime MIC at 4 ug/ml by agar dilution method; method in brief: as §5
Escherichia coli [6] = assay: Antimicrobial activity against wild type Escherichia coli DH10B producing beta-lactamase P99 by agar dilution method; type: functional
Method in brief: (§6)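 E. coli DH10B carrying bla genes in pBC SK(-) vector; MICs in µg/mL by agar dilution on cation-adjusted Mueller-Hinton agar per CLSI standards.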

Escherichia coli [7] = assay: Antimicrobial activity against wild type Escherichia coli DH10B by agar dilution method; type: functional
Method in brief: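 MICs by cation-adjusted Mueller-Hinton agar dilution following CLSI standards. The E. coli DH10B host carried no β-lactamase gene.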

Escherichia coli [8] = assay: Antimicrobial activity against wild type Escherichia coli DH10B producing beta-lactamase PDC3 by agar dilution method; type: functional; method in brief: as §6

For `O=C(Cc1ccccc1)N[C@@H](Cn1cc(-c2cccc(C(=O)O)c2)nn1)B(O)O`, the IC50 [1] was 110 nM, the inhibition (Enterobacter cloacae) was “tde” and the IC50 [2] was 120 nM. For the same compound, the time-dependent effect (Pseudomonas aeruginosa) was “tde”.
In the case of `Nc1cccc(-c2cn(C[C@H](NC(=O)Cc3cccs3)B(O)O)nn2)c1`, the IC50 [1] is reported as 360 nM, the inhibition (Enterobacter cloacae) is reported as “tde” and the IC50 [2] is reported as 280 nM. For the same compound, the time-dependent effect (Pseudomonas aeruginosa) was “tde”.
For `O=C(Cc1ccccc1)N[C@@H](Cn1cc(-c2ccccc2)nn1)B(O)O`, the IC50 [1] was 150 nM, the inhibition (Enterobacter cloacae) was “tde” and the IC50 [2] was 300 nM. For the same compound, the time-dependent effect (Pseudomonas aeruginosa) was “tde”.
For `CC(=O)N[C@@H](Cn1cc(C(=O)O)nn1)B(O)O`, the IC50 [1] was 27100 nM, the inhibition (Enterobacter cloacae) was “tde” and the IC50 [2] was 5000 nM. For the same compound, the time-dependent effect (Pseudomonas aeruginosa) was “tde”.
For `CC(=O)N[C@@H](Cn1cc(-c2ccccc2)nn1)B(O)O`, the IC50 [1] was 13200 nM, the inhibition (Enterobacter cloacae) was “tde” and the IC50 [2] was 9300 nM. The time-dependent effect (Pseudomonas aeruginosa) was “tde”.
With `O=C(Cc1cccs1)N[C@@H](Cn1cc(-c2cccc(C(=O)O)c2)nn1)B(O)O` the MIC (Escherichia coli [3]) was less than 0.125 µg/mL, the MIC [4] was 4 µg/mL and the IC50 [1] was 84 nM. For the same compound, the Ki [1] was 14 nM, the inhibition (Enterobacter cloacae) was “tde” and the IC50 [2] was 67 nM. For the same compound, the Ki [2] was 8 nM, the time-dependent effect (Pseudomonas aeruginosa) was “tde” and the MIC [5] was 1 µg/mL.
With `O=C(Cc1cccs1)N[C@@H](Cn1cc(-c2ccccc2)nn1)B(O)O` the IC50 [1] was 320 nM, the inhibition (Enterobacter cloacae) was “tde” and the IC50 [2] was 300 nM. The time-dependent effect (Pseudomonas aeruginosa) was “tde”.
For `O=C(Cc1cccs1)N[C@@H](Cn1ccnn1)B(O)O`, the IC50 [1] was 800 nM, the Ki [1] was 134 nM and the inhibition (Enterobacter cloacae) was “tde”. The IC50 [2] was 1300 nM, the Ki [2] was 164 nM and the time-dependent effect (Pseudomonas aeruginosa) was “tde”.
In the case of `Nc1cccc(-c2cn(C[C@H](NC(=O)Cc3ccccc3)B(O)O)nn2)c1`, the IC50 [1] is reported as 600 nM, the inhibition (Enterobacter cloacae) is reported as “tde” and the IC50 [2] is reported as 400 nM. For the same compound, the time-dependent effect (Pseudomonas aeruginosa) was “tde”.
In the case of `CC(C)(O)c1cn(C[C@H](NC(=O)Cc2cccs2)B(O)O)nn1`, the IC50 [1] is reported as 420 nM, the inhibition (Enterobacter cloacae) is reported as “tde” and the IC50 [2] is reported as 250 nM. For the same compound, the time-dependent effect (Pseudomonas aeruginosa) was “tde”.
For `O=C(Cc1cccs1)N[C@@H](Cc1cccc(C(=O)O)c1)B(O)O`, the MIC (Escherichia coli [3]) was less than 0.125 µg/mL, the MIC [4] was 4 µg/mL and the IC50 [1] was 100 nM. For the same compound, the Ki [1] was 15 nM, the inhibition (Enterobacter cloacae) was “tde” and the IC50 [2] was 150 nM. For the same compound, the Ki [2] was 13 nM, the time-dependent effect (Pseudomonas aeruginosa) was “tde” and the MIC [5] was 4 µg/mL.
For `CO/N=C(\C(=O)N[C@@H]1C(=O)N2C(C(=O)O)=C(COC(C)=O)CS[C@H]12)c1csc(N)n1` [CEFOTAXIME], the MIC (Escherichia coli [6]) was 16 µg/mL (≈ 35.1 µM), the MIC (Escherichia coli [7]) was less than 0.125 µg/mL and the MIC (Escherichia coli [8]) was 16 µg/mL (≈ 35.1 µM).
With `O=C(Cc1cccs1)N[C@@H](Cn1cc(C(=O)O)nn1)B(O)O` the MIC (Escherichia coli [3]) was less than 0.125 µg/mL, the MIC [4] was 2 µg/mL and the IC50 [1] was 140 nM. For the same compound, the Ki [1] was 23 nM, the inhibition (Enterobacter cloacae) was “tde” and the IC50 [2] was 35 nM. The Ki [2] was 4 nM, the time-dependent effect (Pseudomonas aeruginosa) was “tde” and the MIC [5] was 0.5 µg/mL.
For `O=C(Cc1cccs1)NCB(O)O`, the MIC (Escherichia coli [3]) was less than 0.125 µg/mL, the MIC [4] was 2 µg/mL and the IC50 [1] was 2700 nM. For the same compound, the Ki [1] was 450 nM, the inhibition (Enterobacter cloacae) was “tde” and the IC50 [2] was 3300 nM. The Ki [2] was 411 nM, the time-dependent effect (Pseudomonas aeruginosa) was “tde” and the MIC [5] was 2 µg/mL.
In the case of `CC(C)(O)c1cn(C[C@H](NC(=O)Cc2ccccc2)B(O)O)nn1`, the IC50 [1] is reported as 660 nM, the inhibition (Enterobacter cloacae) is reported as “tde” and the IC50 [2] is reported as 1180 nM. For the same compound, the time-dependent effect (Pseudomonas aeruginosa) was “tde”.
In the case of `O=C(Cc1ccccc1)N[C@@H](Cn1cc(C(=O)O)nn1)B(O)O`, the IC50 [1] is reported as 110 nM, the inhibition (Enterobacter cloacae) is reported as “tde” and the IC50 [2] is reported as 230 nM. For the same compound, the time-dependent effect (Pseudomonas aeruginosa) was “tde”.
With `CC(=O)N[C@@H](Cn1cc(C(C)(C)O)nn1)B(O)O` the IC50 [1] was 71000 nM, the inhibition (Enterobacter cloacae) was “tde” and the IC50 [2] was 18400 nM. For the same compound, the time-dependent effect (Pseudomonas aeruginosa) was “tde”.
